Assay results: ChEMBL document CHEMBL5058577, “EUbOPEN Chemogenomics Library 2 (Multiplex)” (2022)

Test system: HEK-293T
Assay: Multiplex assay against HEK293T
Format: toxicity, cell-based
Details: human
Method in brief: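 Four dyes were applied at seeding to live cells: Hoechst33342, BioTracker Green Microtubule Cytoskeleton Dye, MitoTracker Red and Annexin V Alexa Fluor 680. Imaging after compound addition used a CQ1 microscope at 37°C and 5% CO2. CellPathfinder machine-learning gating then sorted cells into Hoechst high-intensity objects or normal cells, normal cells into healthy, pyknosed or fragmented nuclei, and pyknosed cells into mitotic or apoptotic, with tubulin, mitochondrial-mass and membrane-permeability phenotypes given as per cents of healthy-nucleus cells.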

[1] = 12 h, 1 µM, compound concentration 1 uM, replicate 1
[2] = 12 h, 1 µM, compound concentration 1 uM, replicate 2
[3] = 12 h, 10 µM, compound concentration 10 uM, replicate 1
[4] = 12 h, 10 µM, compound concentration 10 uM, replicate 2
[5] = 24 h, 1 µM, compound concentration 1 uM, replicate 1
[6] = 24 h, 1 µM, compound concentration 1 uM, replicate 2
[7] = 24 h, 10 µM, compound concentration 10 uM, replicate 1
[8] = 24 h, 10 µM, compound concentration 10 uM, replicate 2
[9] = 48 h, 1 µM, compound concentration 1 uM, replicate 1
[10] = 48 h, 1 µM, compound concentration 1 uM, replicate 2
[11] = 48 h, 10 µM, compound concentration 10 uM, replicate 1
[12] = 48 h, 10 µM, compound concentration 10 uM, replicate 2

## Cc1ccc(OCC(O)C(C)NC(C)C)c2c1CCC2.Cl (stereo not given)
[1]
  Population Apoptotic (%): 34%
  Population Fragmented Nuclei (%): 6%
  Population Healthy Nuclei (%): 81%
  Population Hoechst High Intensity Objects (%): 5%
  Population Membrane Permeable-Phenotype (%): 0%
  Population Mitochondria Different-Phenotype (%): 54%
  Population Mitotic Cells (%): 65%
  Population Normal (%): 94%
  Population Pyknosed Nuclei (%): 12%
  Population Tubulin-Different-Phenotype (%): 40%
  Total Cell Count: 409
[2]
  Population Apoptotic (%): 45%
  Population Fragmented Nuclei (%): 5%
  Population Healthy Nuclei (%): 84%
  Population Mitochondria Different-Phenotype (%): 65%
  Population Mitotic Cells (%): 54%
  Population Pyknosed Nuclei (%): 10%
  Population Tubulin-Different-Phenotype (%): 22%
  Total Cell Count: 360
[3]
  Population Apoptotic (%): 43%
  Population Fragmented Nuclei (%): 7%
  Population Healthy Nuclei (%): 67%
  Population Hoechst High Intensity Objects (%): 3%
  Population Membrane Permeable-Phenotype (%): 0%
  Population Mitochondria Different-Phenotype (%): 66%
  Population Mitotic Cells (%): 56%
  Population Normal (%): 96%
  Population Pyknosed Nuclei (%): 25%
  Population Tubulin-Different-Phenotype (%): 61%
  Total Cell Count: 247
[4]
  Population Fragmented Nuclei (%): 9%
  Population Healthy Nuclei (%): 76%
  Population Hoechst High Intensity Objects (%): 18%
  Population Mitochondria Different-Phenotype (%): 79%
  Population Normal (%): 81%
  Population Pyknosed Nuclei (%): 14%
  Population Tubulin-Different-Phenotype (%): 59%
  Total Cell Count: 323
[5]
  Population Apoptotic (%): 35%
  Population Fragmented Nuclei (%): 6%
  Population Healthy Nuclei (%): 80%
  Population Hoechst High Intensity Objects (%): 3%
  Population Membrane Permeable-Phenotype (%): 0%
  Population Mitochondria Different-Phenotype (%): 38%
  Population Mitotic Cells (%): 64%
  Population Normal (%): 96%
  Population Pyknosed Nuclei (%): 12%
  Population Tubulin-Different-Phenotype (%): 25%
  Total Cell Count: 548
[6]
  Population Apoptotic (%): 28%
  Population Fragmented Nuclei (%): 7%
  Population Healthy Nuclei (%): 83%
  Population Hoechst High Intensity Objects (%): 4%
  Population Mitochondria Different-Phenotype (%): 45%
  Population Mitotic Cells (%): 71%
  Population Normal (%): 95%
  Population Pyknosed Nuclei (%): 9%
  Population Tubulin-Different-Phenotype (%): 17%
  Total Cell Count: 444
[7]
  Population Apoptotic (%): 46%
  Population Fragmented Nuclei (%): 11%
  Population Healthy Nuclei (%): 71%
  Population Hoechst High Intensity Objects (%): 5%
  Population Membrane Permeable-Phenotype (%): 1%
  Population Mitochondria Different-Phenotype (%): 53%
  Population Mitotic Cells (%): 53%
  Population Normal (%): 94%
  Population Pyknosed Nuclei (%): 17%
  Population Tubulin-Different-Phenotype (%): 47%
  Total Cell Count: 334
[8]
  Population Apoptotic (%): 50%
  Population Fragmented Nuclei (%): 9%
  Population Healthy Nuclei (%): 78%
  Population Hoechst High Intensity Objects (%): 11%
  Population Membrane Permeable-Phenotype (%): 0%
  Population Mitochondria Different-Phenotype (%): 60%
  Population Mitotic Cells (%): 50%
  Population Normal (%): 88%
  Population Pyknosed Nuclei (%): 11%
  Total Cell Count: 399
[9]
  Population Apoptotic (%): 24%
  Population Fragmented Nuclei (%): 12%
  Population Healthy Nuclei (%): 79%
  Population Hoechst High Intensity Objects (%): 3%
  Population Membrane Permeable-Phenotype (%): 0%
  Population Mitochondria Different-Phenotype (%): 28%
  Population Mitotic Cells (%): 75%
  Population Normal (%): 96%
  Population Pyknosed Nuclei (%): 8%
  Population Tubulin-Different-Phenotype (%): 14%
  Total Cell Count: 804
[10]
  Population Apoptotic (%): 26%
  Population Fragmented Nuclei (%): 11%
  Population Healthy Nuclei (%): 81%
  Population Hoechst High Intensity Objects (%): 1%
  Population Mitochondria Different-Phenotype (%): 27%
  Population Mitotic Cells (%): 73%
  Population Normal (%): 98%
  Population Pyknosed Nuclei (%): 7%
  Total Cell Count: 660
[11]
  Population Apoptotic (%): 40%
  Population Fragmented Nuclei (%): 10%
  Population Healthy Nuclei (%): 74%
  Population Hoechst High Intensity Objects (%): 5%
  Population Membrane Permeable-Phenotype (%): 0%
  Population Mitochondria Different-Phenotype (%): 48%
  Population Mitotic Cells (%): 59%
  Population Normal (%): 94%
  Population Pyknosed Nuclei (%): 14%
  Population Tubulin-Different-Phenotype (%): 43%
  Total Cell Count: 435
[12]
  Population Apoptotic (%): 34%
  Population Fragmented Nuclei (%): 11%
  Population Healthy Nuclei (%): 80%
  Population Membrane Permeable-Phenotype (%): 1%
  Population Mitochondria Different-Phenotype (%): 39%
  Population Mitotic Cells (%): 66%
  Population Pyknosed Nuclei (%): 8%
  Population Tubulin-Different-Phenotype (%): 41%
  Total Cell Count: 611
